This note sets out measurements from BindingDB's records for doi:10.1021/jm970266p (Universidad Central De Venezuela, 1997).

Structures are written as SMILES.

For the test, the target named is T1, Falcipain 2 (Plasmodium falciparum, UniProt Q9N6S8).
T1 sequence (Q9N6S8 whole entry): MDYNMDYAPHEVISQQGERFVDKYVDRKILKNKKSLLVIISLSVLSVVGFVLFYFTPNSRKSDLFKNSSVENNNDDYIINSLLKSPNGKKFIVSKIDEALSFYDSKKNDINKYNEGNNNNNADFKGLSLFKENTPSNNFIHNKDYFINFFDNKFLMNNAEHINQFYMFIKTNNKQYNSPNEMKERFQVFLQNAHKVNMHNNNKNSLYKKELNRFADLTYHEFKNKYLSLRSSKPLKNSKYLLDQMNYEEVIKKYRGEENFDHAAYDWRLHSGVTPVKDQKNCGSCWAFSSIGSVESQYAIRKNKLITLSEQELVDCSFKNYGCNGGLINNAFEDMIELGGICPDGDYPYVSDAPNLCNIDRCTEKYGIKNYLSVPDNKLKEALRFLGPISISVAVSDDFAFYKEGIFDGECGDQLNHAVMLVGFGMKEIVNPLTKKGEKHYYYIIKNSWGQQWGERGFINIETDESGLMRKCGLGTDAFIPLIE
Nature of the test: Inhibition of falcipain activity. The method in brief: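 Soluble parasite extract containing falcipain (30 nM) preincubated 30 min at room temperature with compound (100× DMSO stocks) and 10 mM DTT in 0.1 M sodium acetate, pH 5.5. Z-Phe-Arg-AMC then added to 50 μM final. Fluorescence (ex 380, em 460 nm) followed continuously for 30 min. Rates compared with DMSO controls. Multiple concentrations tested in duplicate or triplicate; IC50 extrapolated from % control activity curves.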
By IC50 is commonly meant the point on the concentration scale where inhibition reaches its midpoint. Low values mean greater potency in that assay, high ones weaker potency in that assay. `COc1cccc(C2CC(=O)C3Sc4cc(F)ccc4N=C3C2)c1OC` (centres undefined) [2-(2,3-Dimethoxy-phenyl)-7-fluoro-2,3-dihydro-1H,10H-phenothiazin-4-one] returned an IC50 of 20 µM. This lies in the double-digit micromolar range.

Consider `O=C1CC(c2ccc(Cl)cc2Cl)CC2=Nc3ccc(F)cc3SC12` (centres undefined) [2-(2,4-Dichloro-phenyl)-7-fluoro-2,3-dihydro-1H,10H-phenothiazin-4-one], for which the IC50 was determined as 10 µM. `COc1ccc(C2CC(=O)C3Sc4cc(F)ccc4N=C3C2)cc1OC` (centres undefined) [2-(3,4-Dimethoxy-phenyl)-7-fluoro-2,3-dihydro-1H,10H-phenothiazin-4-one] gave an IC50 of 20 µM. As for `COc1ccc(C2CC(=O)C3C(=Nc4ccc(F)cc4S3(=O)=O)C2)cc1OC` (centres undefined) [2-(3,4-Dimethoxy-phenyl)-7-fluoro-5,5-dioxo-2,3,5,10-tetrahydro-1H-5lambda*6*-phenothiazin-4-one], half-maximal inhibition (IC50) required 5 µM. Compound `O=C1CC(c2ccc(Cl)cc2)CC2=Nc3ccc(F)cc3SC12` (centres undefined) [2-(4-Chloro-phenyl)-7-fluoro-2,3-dihydro-1H,10H-phenothiazin-4-one] showed a 50% inhibitory concentration (IC50) of 5 µM. In the case of `O=C1CC(c2ccc(Cl)cc2)CC2=Nc3ccc(F)cc3S(=O)(=O)C12` (centres undefined) [2-(4-Chloro-phenyl)-7-fluoro-5,5-dioxo-2,3,5,10-tetrahydro-1H-5lambda*6*-phenothiazin-4-one] it was 5 µM; in that of `CC1(C)CC(=O)C2Sc3cc(Cl)ccc3N=C2C1` (centres undefined) [7-Chloro-2,2-dimethyl-2,3-dihydro-1H,10H-phenothiazin-4-one], 30 µM. `CC1(C)CC(=O)C2C(=Nc3ccc(Cl)cc3S2(=O)=O)C1` (centres undefined) [7-Chloro-2,2-dimethyl-5,5-dioxo-2,3,5,10-tetrahydro-1H-5lambda*6*-phenothiazin-4-one] displayed an IC50 of 5 µM. In the case of `COc1cccc(C2CC(=O)C3Sc4cc(Cl)ccc4N=C3C2)c1OC` (centres undefined) [7-Chloro-2-(2,3-dimethoxy-phenyl)-2,3-dihydro-1H,10H-phenothiazin-4-one] it was 10 µM. In the case of `COc1cccc(C2CC(=O)C3C(=Nc4ccc(Cl)cc4S3(=O)=O)C2)c1OC` (centres undefined) [7-Chloro-2-(2,3-dimethoxy-phenyl)-5,5-dioxo-2,3,5,10-tetrahydro-1H-5lambda*6*-phenothiazin-4-one], half-maximal inhibition (IC50) was put at 4 µM. This IC50 lies about 2.5-fold lower than the previous one. Regarding `O=C1CC(c2ccc(Cl)cc2Cl)CC2=Nc3ccc(Cl)cc3SC12` (centres undefined) [7-Chloro-2-(2,4-dichloro-phenyl)-2,3-dihydro-1H,10H-phenothiazin-4-one], 10 µM corresponded to half-maximal inhibition (IC50). As for `O=C1CC(c2ccc(Cl)cc2Cl)CC2=Nc3ccc(Cl)cc3S(=O)(=O)C12` (centres undefined) [7-Chloro-2-(2,4-dichloro-phenyl)-5,5-dioxo-2,3,5,10-tetrahydro-1H-5lambda*6*-phenothiazin-4-one], the IC50 was 30 µM. In turn, `COc1ccc(C2CC(=O)C3Sc4cc(Cl)ccc4N=C3C2)cc1OC` (centres undefined) [7-Chloro-2-(3,4-dimethoxy-phenyl)-2,3-dihydro-1H,10H-phenothiazin-4-one] yielded an IC50 of 30 µM. Compound `COc1cccc(C2CC(=O)C3Sc4cc(Cl)ccc4N=C3C2)c1` (centres undefined) [7-Chloro-2-(3-methoxy-phenyl)-2,3-dihydro-1H,10H-phenothiazin-4-one] had an IC50 of 20 µM. The compound `O=C1CC(c2ccc(Cl)cc2)CC2=Nc3ccc(Cl)cc3SC12` (centres undefined) [7-Chloro-2-(4-chloro-phenyl)-2,3-dihydro-1H,10H-phenothiazin-4-one] yielded a half-maximal inhibitory concentration (IC50) of 4 µM.

For the compound `O=C1CC(c2ccc(Cl)cc2)CC2=Nc3ccc(Cl)cc3S(=O)(=O)C12` (centres undefined) [7-Chloro-2-(4-chloro-phenyl)-5,5-dioxo-2,3,5,10-tetrahydro-1H-5lambda*6*-phenothiazin-4-one], it took 4 µM to reach half-maximal inhibition (IC50).

With `COc1ccc(C2CC(=O)C3Sc4cc(Cl)ccc4N=C3C2)cc1` (centres undefined) [7-Chloro-2-(4-methoxy-phenyl)-2,3-dihydro-1H,10H-phenothiazin-4-one], the IC50 is 10 µM. In the case of `COc1ccc(C2CC(=O)C3C(=Nc4ccc(Cl)cc4S3(=O)=O)C2)cc1` (centres undefined) [7-Chloro-2-(4-methoxy-phenyl)-5,5-dioxo-2,3,5,10-tetrahydro-1H-5lambda*6*-phenothiazin-4-one] it was 30 µM; in that of `O=C1CC(c2ccccc2)CC2=Nc3ccc(Cl)cc3SC12` (centres undefined) [7-Chloro-2-phenyl-2,3-dihydro-1H,10H-phenothiazin-4-one], 10 µM; in that of `O=C1CC(c2ccccc2)CC2=Nc3ccc(Cl)cc3S(=O)(=O)C12` (centres undefined) [7-Chloro-5,5-dioxo-2-phenyl-2,3,5,10-tetrahydro-1H-5lambda*6*-phenothiazin-4-one], 4 µM.

In turn, `CC1(C)CC(=O)C2C(=Nc3ccc(F)cc3S2(=O)=O)C1` (centres undefined) [7-Fluoro-2,2-dimethyl-5,5-dioxo-2,3,5,10-tetrahydro-1H-5lambda*6*-phenothiazin-4-one] displayed an IC50 of 5 µM. The IC50 values of the last two compounds are within 1.5-fold of each other. `COc1cccc(C2CC(=O)C3Sc4cc(F)ccc4N=C3C2)c1` (centres undefined) [7-Fluoro-2-(3-methoxy-phenyl)-2,3-dihydro-1H,10H-phenothiazin-4-one] returned an IC50 of 20 µM. `COc1cccc(C2CC(=O)C3C(=Nc4ccc(F)cc4S3(=O)=O)C2)c1` (centres undefined) [7-Fluoro-2-(3-methoxy-phenyl)-5,5-dioxo-2,3,5,10-tetrahydro-1H-5lambda*6*-phenothiazin-4-one] had a half-inhibitory concentration (IC50) of 5 µM. This IC50 is about 4-fold lower than that of the compound before.

`O=C1CC(c2ccccc2)CC2=Nc3ccc(F)cc3SC12` (centres undefined) [7-Fluoro-2-phenyl-2,3-dihydro-1H,10H-phenothiazin-4-one]: the IC50 was determined as 20 µM.
